# bIAP inh = blocks bovine intestinal alkaline phosphatase activity. purified bovine IAP, CDP-star luminescence, 30 min. inhibition, % at 20 µM. 190,000 tested, under 10 active;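 active = over 50% inhibition of intestinal alkaline phosphatase at 20 µM in the single-dose screen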
#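 Incubation: 30 min reaction at room temperature / Material: purified bovine intestinal alkaline phosphatase (IAP) enzyme / Input: enzyme at 1/65,000,000 dilution / Dosing: 20 µM single dose / Signal: CDP-star luminescence signal / Reagent: CDP-star chemiluminescent phosphatase substrate, 30 µM final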
# mIAP activ = increases mouse intestinal alkaline phosphatase activity; muIAP, CDP-Star luminescence, 30 min; hits give high values; 1 = vehicle-only enzyme signal, 0 = enzyme-free wells; activation factor at 10 µM; 330,000 tested, 0.24% active; AID 2805;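 active = activation factor of at least 2 at 20 µM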
#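 System: mouse IAP enzyme. Reagent: CDP-Star chemiluminescent phosphatase substrate. Benchmarks: DMSO wells, no-enzyme wells. Times: 30 min enzyme-substrate-compound incubation at room temperature. Detection: luminescence from enzymatic CDP-Star hydrolysis. Doses: test compounds delivered from DMSO solution.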
# mIAP block = mouse IAP inhibition; purified mouse IAP, CDP-Star luminescence, 30 min; inhibition, % at 10 µM; 330,000 tested, 0.2% active; AID 2806;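 active = inhibition of at least 40% at 10 µM in the primary screen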;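 also: plate controls were DMSO with enzyme for no effect and no enzyme wells for full effect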
# bIAP activator = increases bovine intestinal alkaline phosphatase activity. purified bovine IAP, CDP-star luminescence, 30 min; hits give high values; fold of DMSO-control signal, blank-subtracted. 200,000 tested, 0.17% active. activation factor at 20 µM;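 active = activation factor of 2 or more at 20 µM, a signal rise over negative controls twice the positive control's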
# hIAP activ = increases human intestinal alkaline phosphatase activity; P09923; purified human IAP, CDP-Star luminescence, 30 min; hits give high values; 1 = vehicle-only enzyme, 0 = enzyme-free background; activation factor at 10 µM; 330,000 tested, 0.16% active;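 active = activation factor of the enzyme at least 2-fold when tested at 20 µM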
# Target sequence (P09923 whole entry, looked up): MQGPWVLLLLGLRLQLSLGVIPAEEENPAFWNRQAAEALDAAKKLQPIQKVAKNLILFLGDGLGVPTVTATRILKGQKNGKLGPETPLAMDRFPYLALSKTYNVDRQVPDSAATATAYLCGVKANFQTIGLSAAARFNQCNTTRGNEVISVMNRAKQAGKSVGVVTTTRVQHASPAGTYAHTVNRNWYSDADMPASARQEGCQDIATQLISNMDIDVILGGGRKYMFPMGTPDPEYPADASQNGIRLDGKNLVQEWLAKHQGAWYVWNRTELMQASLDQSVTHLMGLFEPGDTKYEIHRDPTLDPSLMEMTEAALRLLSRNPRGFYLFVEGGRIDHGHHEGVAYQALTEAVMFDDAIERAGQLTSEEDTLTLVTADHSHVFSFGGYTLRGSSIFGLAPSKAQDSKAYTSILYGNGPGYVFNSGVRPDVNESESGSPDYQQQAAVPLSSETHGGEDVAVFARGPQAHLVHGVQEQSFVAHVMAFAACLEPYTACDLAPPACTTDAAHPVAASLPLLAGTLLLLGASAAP
# hIAP inh = blocks human intestinal alkaline phosphatase | inhibition, % at 10 µM | 330,000 tested, 0.12% active | purified IAP, CDP-Star luminescence, 30 min | P09923;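 active = inhibition reaching a set limit with compound at 10 µM in the primary screen, cut at about 35% in these data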;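 also: plate controls were DMSO wells with enzyme for no effect and no-enzyme buffer wells for full effect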
# The depositor's hits bear a star; i = inactive; x = no result shown. Shown are actives, neighbours in structure and some others; about 0.72% of the full set was active somewhere.
SMILES,bIAP inh,mIAP activ,mIAP block,bIAP activator,hIAP activ,hIAP inh
CCC(C)NC(=O)C1CCN(C(=O)N(C)C)CC1 (stereo unspecified),12,0.9,10,0.9,1,0
COc1cc(NC(=O)c2cc3ccccc3cc2OC)ccc1NC(=O)c1cccs1,x,1.1,-7,x,1.1,-8
Cc1ccc(N2CCN(C(=O)CCc3nc4ccccc4[nH]3)CC2)c(C)c1,-166,1.4,-41,2.7*,1.1,-6
COc1ccc(CCNC(=O)CCCCC(=O)NCCc2ccc(OC)cc2)cc1,x,0.9,10,x,0.98,2
CC(C)n1c(-c2ccc(N(C)C)cc2)nc2ccccc21,-242,0.93,8,3.4*,1.6,-65
COc1ccc(N=C2SC(C(=O)O)CC(=O)N2Cc2ccc(OC)c(OC)c2)cc1 (stereo unspecified),1,1,0,1,0.92,8
COc1ccc(-n2nc(C(=O)NCC(=O)NCCCN3CC(C)CC(C)C3)c3ccccc3c2=O)cc1Cl (stereo unspecified),x,0.97,3,x,0.88,12
Cc1ccc(NC(=O)COc2ccccc2CNC(C)(C)CC(C)(C)C)cc1,i,1.6,-58,30*,0.89,11
Cc1nn(C)c(C)c1NC(=O)Nc1ccc(Cl)c(Cl)c1,2,2.1*,-114,1,1.1,-10
COc1ccc(CN2CCC(n3nccc3NC(=O)C3CCCC3)CC2)cc1,x,1.2,-18,x,2,-95
CCCCCCOc1ccc(C(=O)NCCCn2ccnc2)cc1,-101,1.2,-17,2*,1.4,-37
COc1ccc(Cl)c(N2CCN(CCCNC(=O)Nc3ccc(C)cc3)CC2)c1,-119,1.8,-79,2.2*,0.86,14
CN1CCN(C(=O)c2cc([N+](=O)[O-])cc([N+](=O)[O-])c2)CC1,x,0.94,6,x,1.2,-21
O=C(Nc1ccc(Cl)cc1)NC1CCCC1Cc1ccco1 (stereo unspecified),-10,2.8*,-178,1.1,1.2,-16
Cc1ccc(CN2CCC(c3nc4ccc(Cl)cc4[nH]3)CC2)cc1,-38,1.6,-60,1.4,1.1,-7
COc1ccc(S(=O)(=O)N(C)C[C@H]2Oc3ccc(NC(=O)C4CCCCC4)cc3C(=O)N([C@H](C)CO)C[C@@H]2C)cc1,x,1.4,-37,x,1,0
S=C(NCc1cccc(Cl)c1)NC1CCCCC1,5,2.5*,-147,1,1.3,-29
CC(COc1ccccc1Cc1ccccc1)N1CCCCC1 (stereo unspecified),x,0.91,9,x,0.6,40*
COc1cc(NC(=O)C2C3CCC(O3)C2C(=O)O)cc(OC)c1 (stereo unspecified),x,1,-2,x,1.1,-6
COc1ccc(N(C(=O)c2ccn[nH]2)C(C(=O)NC(C)(C)C)c2ccc(F)cc2)cc1 (stereo unspecified),-201,1.1,-13,3*,1,0
CCc1ccc(CN2CCC(C(=O)Nc3cccc(-c4nnc(C)s4)c3)CC2)o1,x,0.97,2,x,1.2,-21
FC(F)(F)c1cccc(NC(=S)NCc2ccccc2)c1,37,2.2*,-120,0.6,1.2,-23
CC(C)(C)[C@@H]1CCC(=O)N(CC[C@H](Sc2ccc(Br)cc2)c2ccccc2)CC1,x,0.99,1,x,1,0
COc1ccc(CNc2ccc(C)c(C)c2)cc1,8,1,-1,0.9,1,-4
CC(C)(C)NC(=O)C(c1ccc(F)cc1)N(CCc1ccccc1)C(=O)c1ccn[nH]1 (stereo unspecified),-100,1.1,-6,2*,1.9,-85
SMILES,bIAP inh,mIAP activ,mIAP block,bIAP activator,hIAP activ,hIAP inh
S=C(Nc1ccc(Cl)cc1)NC1CC2CCCC(C1)N2C1CC1 (stereo unspecified),-19,2.6*,-164,1.2,1.1,-12
Cc1cccc(NC(=S)NC(NC(=O)c2ccco2)C(Cl)(Cl)Cl)c1 (stereo unspecified),19,2*,-104,0.8,1,-2
Cn1cccc1/C=C1\SC(=S)N(NC(=O)c2ccccc2O)C1=O,x,0.67,33,x,0.94,6
O=C(NCc1ccccc1)C(=O)Nc1nc(-c2ccccc2)cs1,x,1,-1,x,1.1,-10
Cc1ccc(OCc2cc(C(=O)NC3CCCCC3)no2)cn1,x,1.1,-6,x,1.2,-17
CC(C)Cc1cc(C(=O)Nc2cc(C(F)(F)F)ccc2Cl)no1,30,0.94,6,0.7,0.88,12
